Laboratory results: PMC3658176 (Cancer cell, 2013)
Where no end group is shown, it is not given here.

Columns and labels:
H2-K^b = biological target: T1, H2-K^b (Mus musculus, UniProt P01901); assay: Cell-free competition MHC peptide binding assay, purified H2-K^b
T1 sequence (P01901 22-369): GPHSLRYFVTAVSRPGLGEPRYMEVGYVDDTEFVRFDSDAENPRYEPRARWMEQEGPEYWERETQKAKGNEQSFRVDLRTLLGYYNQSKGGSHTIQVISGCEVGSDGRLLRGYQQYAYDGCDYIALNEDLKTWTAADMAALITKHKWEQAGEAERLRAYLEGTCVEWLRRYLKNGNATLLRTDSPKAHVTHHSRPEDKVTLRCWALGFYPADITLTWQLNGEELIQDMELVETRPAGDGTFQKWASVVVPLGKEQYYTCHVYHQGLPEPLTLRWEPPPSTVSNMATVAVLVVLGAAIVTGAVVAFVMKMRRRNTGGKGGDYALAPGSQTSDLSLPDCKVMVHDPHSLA
T1 sequence (P01887 21-119 partner): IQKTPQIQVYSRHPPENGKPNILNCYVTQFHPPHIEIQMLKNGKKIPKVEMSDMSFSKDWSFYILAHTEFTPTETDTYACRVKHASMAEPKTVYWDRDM

H2-D^b = biological target: T2, H2-D^b (Mus musculus, UniProt P01899); assay: Cell-free competition MHC peptide binding assay, purified H2-D^b
T2 sequence (P01899 25-362): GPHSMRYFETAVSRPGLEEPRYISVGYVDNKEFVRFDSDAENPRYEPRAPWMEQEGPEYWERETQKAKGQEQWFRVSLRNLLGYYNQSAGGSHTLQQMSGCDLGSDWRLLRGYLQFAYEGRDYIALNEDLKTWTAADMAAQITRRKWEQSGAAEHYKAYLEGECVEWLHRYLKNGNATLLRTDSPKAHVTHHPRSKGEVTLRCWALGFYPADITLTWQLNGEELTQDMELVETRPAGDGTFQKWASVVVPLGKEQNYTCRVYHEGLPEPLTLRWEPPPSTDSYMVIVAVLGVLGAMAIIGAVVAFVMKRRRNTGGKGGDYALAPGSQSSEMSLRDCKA
T2 sequence (P01887 21-119 partner): T1 sequence (P01887 21-119 partner)

HLA-A*0201 = HLA-A*0201 (Homo sapiens, UniProt P04439, D140Y/D185E/D98H/E176V/E277Q/G131W/G231S/I119V/I121R/I166T/I218V/L300P/L318F/N151K/N90K/P208A/P217A/Q86G/Q94H/R138H/R169H/T345S); assay: Cell-free competition MHC peptide binding assay, purified HLA-A*0201
Outline: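 Purified MHC class I molecule incubated with a labelled probe peptide and graded concentrations of unlabelled test peptide. IC50 taken as the inhibitor peptide concentration that displaces half of the probe. Labelled probe concentration was below MHC concentration. Under these conditions, and where IC50 ≥ MHC concentration, IC50 approximates KD.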

IC50 (H2-D^b) [nM] | Compound | IC50 (H2-K^b) [nM] | other results
 | CC[C@H](C)[C@H](NC(=O)[C@@H](NC(=O)[C@@H](N)CO)[C@@H](C)CC)C(=O)N[C@@H](CC(N)=O)C(=O)N[C@@H](Cc1ccccc1)C(=O)N[C@@H](CCC(=O)O)C(=O)N[C@@H](CCCCN)C(=O)N[C@@H](CC(C)C)C(=O)O [OVA257–264] | 0.9 | 
454 | EGPRNQDWL [EGP] |  | 
 | FMDGTMSQV [Tyr369–377] |  | IC50 (HLA-A*0201): 4.2 nM
186 | KVPRNQDWL [hgp100_25–33] |  | 
 | SIYRYYGL [SIY] | 1.1 | 

Compound | IC50 (H2-D^b) [nM] | IC50 (H2-K^b) [nM] | other results
EGSRNQDWL [mgp100_25–33] | 23000 |  | 
